We go through 7 molecules from PubChem BioAssay.

The nature of experiment [1]: inhibitors of TNFa-induced NFkB p65 translocation, primary screen, imaging, HUVEC, MLSMR starter and 10KST1 sets (AID 438;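 active = inhibition above 20% together with a positive visual image hit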;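 also: compound added about 3h40 before a 20 min TNFalpha stimulation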;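 as to inhibition: signal is the nuclear over cytoplasmic p65 intensity ratio per well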). To be noted: HUVEC TNFa-induced p65 nuclear translocation; cell count: measured here: nuclei count (cytotoxicity indicator), at 2.08 µM; inhibition: at 2 µM, stronger effect = higher value, 0% TNFa-plus-vehicle, 100% no-TNFa wells.
Experiment [2] in a line: endothelial E-selectin expression blockers – imaging, HUVEC, immunofluorescence, MLSMR starter and 10KST1 sets, primary screen (AID 487;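 active = visually confirmed hit in the image check and inhibition above 20%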;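 as to inhibition: signal is fraction of cell area covered by stained E-selectin grains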;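 as to nuclei count: 100% = median nuclei count of all wells on the same plate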). To be noted: HUVEC TNFalpha-induced E-selectin immunofluorescence imaging, at 2 µM; inhibition: stronger effect = higher value; nuclei count: measured here: cell number, toxicity.
A short description of experiment [3]: Primary imaging screen for DUSP6 inhibitors that restore phospho-Erk in transfected HeLa cells, chemical complementation (AID 609;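 active = compounds giving at least 50% inhibition in the cell-based MKP-3 phosphatase rescue imaging test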;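 as to inhibition: phospho-Erk level distribution per well compared with pooled transfected vehicle control wells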). The settings on record: HeLa MKP-3 transfected, phospho-Erk imaging KS statistic, at 10 µM, cells stimulated with TPA for 15 min.
In experiment [4] the target is Dual specificity protein phosphatase 6 (Homo sapiens) (UniProt Q16828). Described as above. To be noted: HeLa MKP-3 transfected, phospho-Erk imaging KS statistic; at 10 µM; stronger effect = higher value; cells stimulated with TPA for 15 min.
Sequence of Dual specificity protein phosphatase 6 (Homo sapiens) (Q16828 whole entry, looked up): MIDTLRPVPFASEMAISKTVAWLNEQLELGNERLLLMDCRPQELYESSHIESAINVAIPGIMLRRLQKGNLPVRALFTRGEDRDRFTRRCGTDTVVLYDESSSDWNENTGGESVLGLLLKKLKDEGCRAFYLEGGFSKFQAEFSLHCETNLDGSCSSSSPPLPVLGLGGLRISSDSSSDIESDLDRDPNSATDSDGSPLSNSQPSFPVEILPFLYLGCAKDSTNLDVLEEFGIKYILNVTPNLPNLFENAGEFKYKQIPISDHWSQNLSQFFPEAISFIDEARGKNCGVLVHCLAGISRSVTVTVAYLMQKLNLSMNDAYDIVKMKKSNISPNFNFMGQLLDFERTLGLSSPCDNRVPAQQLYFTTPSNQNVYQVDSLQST
In experiment [5] the target is Voltage-gated potassium channel subunit beta-2 (Rattus norvegicus) (UniProt P62483). Put plainly: inhibitors of rat Kvbeta2 reductase activity – biochemical, NADPH fluorescence, primary screen (AID 622;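 active = fluorescence slope higher than the sample average by over 3 SD, cut at about -0.22 in these data, passing the limit was not always enough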;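 also: slope of raw intensity against log time taken from 70 to 1610 s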). The settings on record: recombinant KvBeta, 4-cyanobenzaldehyde reduction, at 10 µM, stronger effect = higher value.
Sequence of Voltage-gated potassium channel subunit beta-2 (Rattus norvegicus) (P62483 whole entry, looked up): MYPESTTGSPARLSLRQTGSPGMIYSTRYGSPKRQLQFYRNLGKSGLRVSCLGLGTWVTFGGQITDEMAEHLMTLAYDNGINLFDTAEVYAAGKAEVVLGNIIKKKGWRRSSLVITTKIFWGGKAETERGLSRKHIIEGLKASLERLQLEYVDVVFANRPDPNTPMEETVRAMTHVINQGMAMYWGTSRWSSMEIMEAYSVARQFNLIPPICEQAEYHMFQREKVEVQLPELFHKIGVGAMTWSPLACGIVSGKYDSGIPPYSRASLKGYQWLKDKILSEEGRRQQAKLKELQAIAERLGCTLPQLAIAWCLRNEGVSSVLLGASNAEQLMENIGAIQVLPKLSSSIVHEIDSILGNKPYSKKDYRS
Experiment [6] shares this target. Briefly: enhancers of rat Kvbeta2 NADPH turnover – biochemical, NADPH fluorescence, primary screen (AID 623).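 Also: fluorescence intensity change per second fitted from 20 to 320 s.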 To be noted: Recombinant KvBeta, NADPH fluorescence decrease slope, 10 min; at 10 µM; stronger effect = lower value.
Experiment [7] deals with Alpha-2C adrenergic receptor (Homo sapiens) (UniProt P18825). Briefly: compounds altering alpha2C-coupled GIRK flux – cell-based, HEK293 alpha2C/GIRK1/2, thallium flux, primary screen (AID 624;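 active = fluorescence slope after compound addition differing from the mean of all screened samples at 99.7% confidence, in either direction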;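 also: slope of fluorescence ratio to pre-addition baseline per second over 15 to 24 s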). To be noted: thallium flux BTC fluorescence, at 10 µM, actives lie on both sides.
Sequence of Alpha-2C adrenergic receptor (Homo sapiens) (P18825 whole entry, looked up): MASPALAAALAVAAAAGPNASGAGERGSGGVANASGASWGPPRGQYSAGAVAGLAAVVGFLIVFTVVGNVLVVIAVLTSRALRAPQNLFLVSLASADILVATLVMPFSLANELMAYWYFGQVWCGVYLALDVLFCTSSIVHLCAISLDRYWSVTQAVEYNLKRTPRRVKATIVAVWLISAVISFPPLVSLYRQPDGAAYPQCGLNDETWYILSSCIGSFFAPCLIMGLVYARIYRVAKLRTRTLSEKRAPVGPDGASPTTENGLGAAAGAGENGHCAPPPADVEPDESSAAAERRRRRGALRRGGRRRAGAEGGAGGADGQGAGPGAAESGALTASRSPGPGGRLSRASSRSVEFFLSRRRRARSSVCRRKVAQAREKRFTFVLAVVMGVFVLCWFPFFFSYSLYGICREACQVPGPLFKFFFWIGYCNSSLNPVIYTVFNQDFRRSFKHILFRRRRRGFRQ
The nature of experiment [8]: inhibitors of larval lipid processing in zebrafish, primary screen, whole organism, PED6 fluorescence, gall bladder and intestine (AID 686;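 active = a full or partial loss of lipid-probe fluorescence in the fish gall bladder, intestine or both, judged by eye; inactive = no fluorescence loss, or compound toxic to the fish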;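 also: larvae 5 to 7 days old with five fish per well; signal comes from phospholipase A2 cleavage of quenched PED6 carried via bile; overnight exposure to compound and PED6 before scoring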). The settings on record: Zebrafish larvae PED6 lipid processing, fluorescence scoring; screened at 20 µM (by protocol). Summed up:
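system = live zebrafish larvae aged 5-7 days, whole organism | probe or stimulus = ingested quenched lipid PED6 at 100 nM | doses = 20 µM single dose | timing = overnight exposure | detection = fluorescence microscopy with visual scoring of gall bladder and intestine | read-out = visual per-well fluorescence inhibition score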

The nature of experiment [9]: loss of swimming-algae plug formation – whole organism, Chlamydomonas reinhardtii, WT vs cilia-less mutant, absorbance, 96-well, primary screen (AID 463189;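 active = inhibition at or above 50% relative to wild type and mutant plate controls; inactive = inhibition below 50%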;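 also: 0% = wild type cc124 cells in DMSO and 100% = ciliumless bld1 mutant cells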). The settings on record: Chlamydomonas reinhardtii gravitaxis, OD600 absorbance, 2 days; at 10 µM; stronger effect = higher value.
[10] abbreviates: measured here: cell density z-score.
Setting [11] is: measured here: nuclear c-Myc green intensity z-score.
The mark [12] stands for this setting: measured here: nuclear pErk red intensity z-score, stronger effect = higher value.

Structures are written as SMILES. Activity calls are given as the source filed them.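 The calls were made as follows, unless noted: active = NADPH fluorescence slope more negative than the mean of all samples by about 3 SD, 99.7% confidence; inactive = the rest.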

In the case of `CC1(C)Cc2nc(N)c(C(=O)NCCO)cc2CO1`, in [1], the cell count was found to be 668. Besides, the inhibition (usually the relative decrease from the control value, in per cent) in experiment [1] is -10.5% (inactive); in experiment [2], 15.2% (inactive); in experiment [4], -3.98% (inactive); in experiment [9], 6.5% (inactive). For the same molecule, the nuclei count in experiment [2] turned out to be 184%. For the same molecule, the z-score is -0.73 in [3] (setting [10]), 0.225 in experiment [3] (setting [11]) and 0.421 in [3] (setting [12]). The fluorescence slope in experiment [5] is -0.476 (inactive). For the same molecule, the NADPH fluorescence slope in experiment [6] is -3e-05 (inactive). Besides, in [7], the slope was 0.00417 (inactive). For the same molecule, the molecule was classed as inactive in experiment [8].

Take `Cc1noc(NS(=O)(=O)c2ccc(NC(=O)COc3ccccc3)cc2)c1C`: the cell count in experiment [1] came to 641. For the same molecule, the inhibition is -10.1% (inactive) in experiment [1], 29.8% (inactive) in [2], -11.5% (inactive) in [4] and 4.64% (inactive) in experiment [9]. The nuclei count in [2] amounted to 182%. Also, the z-score in [3] (setting [10]) was -0.876; in experiment [3] (setting [11]), 0.527; in experiment [3] (setting [12]), -0.0095. Besides, the fluorescence slope in experiment [5] is -0.376 (inactive). The NADPH fluorescence slope in experiment [6] was -3.7e-05 (inactive). Moreover, the slope in experiment [7] was 0.00522 (inactive). Further, the outcome in experiment [8] was inactive.

For `Cc1ccc(-n2c(=O)c3c4c(sc3n3c(C)nnc23)COC(C(C)C)C4)cc1` (stereo unspecified), in experiment [1], the cell count came to 551. Moreover, the inhibition in experiment [1] was -2.6% (inactive); in experiment [2] it was -1.3% (inactive); in experiment [4] it was 9.82% (inactive); in experiment [9] it was 49.1% (inactive). In addition, the nuclei count in experiment [2] worked out at 122%. For the same molecule, the z-score in experiment [3] (setting [10]) is 0.656; in experiment [3] (setting [11]), -0.667; in [3] (setting [12]), -0.392. Moreover, in experiment [5], the fluorescence slope was -0.411 (inactive). The NADPH fluorescence slope in experiment [6] is 2.1e-05 (inactive). Moreover, the slope in [7] is 0.00541 (inactive). Also, in experiment [8], the result was inactive.

On to `COc1cccc(C2=CC(c3ccccc3)n3nnnc3N2)c1` (stereo unspecified), for which the cell count in [1] worked out at 586. The inhibition in [1] is 22.3% (inactive); in experiment [2] it was -12.1% (inactive); in experiment [4] it was -7.01% (inactive); in [9], 22.4% (inactive). Also, in experiment [2], the nuclei count was determined as 120%. The z-score is 0.0896 in experiment [3] (setting [10]), 0.142 in experiment [3] (setting [11]) and -0.691 in [3] (setting [12]). The fluorescence slope in experiment [5] is -0.275 (inactive). The NADPH fluorescence slope in [6] was 1.9e-05 (inactive). Besides, the slope in experiment [7] was 0.00526 (inactive). In addition, in experiment [8], the outcome was inactive.

Turning to `COC(=O)c1nn2c(C(F)(F)F)cc(-c3ccc(Br)o3)nc2c1Br`, the cell count in experiment [1] came to 510. Besides, the inhibition is -7.1% (inactive) in experiment [1], 1.9% (inactive) in [2], -2.07% (inactive) in [4] and 8.6% (inactive) in experiment [9]. The same molecule yielded a nuclei count in [2] of 120%. Moreover, the z-score is -1.65 in [3] (setting [10]), -0.461 in experiment [3] (setting [11]) and 2.56 in experiment [3] (setting [12]). Also, the fluorescence slope in experiment [5] is -0.442 (inactive). For the same molecule, the NADPH fluorescence slope in experiment [6] was -6.2e-05 (inactive). Besides, the slope in experiment [7] is 0.00401 (inactive). Also, the result in [8] was inactive.

As to `COc1ccc(OCC(=O)N2CCN(C(=O)c3cccc4ccccc34)CC2)cc1`, the cell count in [1] amounted to 413. The inhibition in [1] is -2.6% (inactive); in experiment [2], -293% (inactive); in experiment [4], 3.66% (inactive); in experiment [9], 0.794% (inactive). Besides, in [2], the nuclei count stood at 133%. Also, the values for the z-score in [3] (setting [10]), in [3] (setting [11]) and in experiment [3] (setting [12]) were -0.479, 0.976 and -0.768, respectively. For the same molecule, the fluorescence slope in experiment [5] was -0.448 (inactive). The NADPH fluorescence slope in experiment [6] was -1.4e-05 (inactive). Besides, the slope in [7] was 0.00599 (inactive). Moreover, in experiment [8], the molecule was classed as inactive.

For the molecule `COC(=O)c1n[nH]c2ccccc12`, the cell count in experiment [1] was determined as 323. The inhibition in experiment [1] is 0.5% (inactive); in [2], -157% (inactive); in experiment [4], -0.624% (inactive); in experiment [9], 17.4% (inactive). In experiment [2], the nuclei count was 119%. Also, the figures for the z-score in experiment [3] (setting [10]), in [3] (setting [11]) and in [3] (setting [12]) were -0.132, 0.244 and -1.14, respectively. For the same molecule, the fluorescence slope in experiment [5] is -0.287 (inactive). In addition, the NADPH fluorescence slope in experiment [6] was -1.1e-05 (inactive). Also, in [7], the slope was 0.00523 (inactive). The outcome in experiment [8] was inactive.
